Measured values from ChEMBL document CHEMBL1149269, “Novel 2-(substituted phenyl)benzimidazole derivatives with potent activity against IgE, cytokines, and CD23 for the treatment of allergy and asthma” (J Med Chem, 2004).
pIC50: −log10 of the molar value. Activity calls are given as the source filed them. The calls are words filed in the database; no cut-off is given here.

Legend:
B-cell = test: Inhibition of IgE production in B lymphocytes from BALB/c mouse; assay type: functional, cell-based
Procedure, shortened: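 B cells isolated from spleens of naive BALB/c mice, cultured 5 days with IL-4 (10 ng/mL) and anti-mouse CD40 antibody (100 ng/mL), with or without drug. IgE in supernatants quantified by ELISA against a standard curve of DNP-specific mouse monoclonal antibody.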

Mus musculus [1] = test: Oral bioavailability in mouse at 40 mg/kg, po relative to AVP-13358; assay type: ADME, organism-based; settings: in vivo
[2] = Ex vivo inhibition of IgE production in spleen cells from antigen sensitized BALB/c mouse; assay type: functional, cell-based
Procedure, shortened: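 BALB/c mice immunized with DNP-KLH plus alum; spleens taken 2 weeks later and cultured with antigen, with or without drug. Antigen-specific IgE in supernatants quantified by ELISA against a standard curve of DNP-specific mouse monoclonal antibody.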

T-cell [3] = test: Inhibition of IL4 production in conA and anti-CD3 antibody sensitized BALB/c mouse spleen T lymphocytes; assay type: functional, tissue-based
T-cell [4] = test: Inhibition of IL5 production in conA and anti-CD3 antibody sensitized BALB/c mouse spleen T lymphocytes; assay type: functional, tissue-based
T-cell [5] = test: Inhibition of IFN-gamma production in conA and anti-CD3 antibody sensitized BALB/c mouse spleen T lymphocytes; assay type: functional, tissue-based
[6] = Suppression of CD23 expression in IL4 and anti-CD40 antibody sensitized CD14-positive human peripheral blood lymphocytes; settings: Lymphocyte
[7] = Suppression of IL4 receptor alpha expression in IL4 and anti-CD40 antibody sensitized mouse splenocytes; settings: Splenocyte
[8] = Suppression of CD23 expression in IL4 and anti-CD40 antibody sensitized mouse splenocytes; settings: Splenocyte
Mus musculus [9] = test: Protection against allergic response in ovalbumin sensitized BALB/c mouse assessed as inhibition of airway hyper-responsiveness at 5 mg/kg, po twice daily; assay type: functional, organism-based; design: dose 5 mg/kg
Procedure, shortened: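 Female BALB/c mice sensitized i.p. with 10 µg OVA in 4 mg alum. At 2 weeks, OVA aerosol (2% in PBS) 20 min on 2 consecutive days with oral dosing twice daily for 3 days. 2 weeks later, OVA aerosol on 4 consecutive days with the same dosing. PBS-nebulized controls. Airway response to rising methacholine measured by whole-body plethysmography 1 day later.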

T-cell [10] = test: Inhibition of IL13 production in conA and anti-CD3 antibody sensitized BALB/c mouse spleen T lymphocytes; assay type: functional, tissue-based

SMILES	pIC50 (B-cell)	Relative Bioavailability (Mus musculus [1])	pIC50 [2]	further results
O=C(NC1CCCCC1)c1ccc2[nH]c(-c3ccc(NC(=O)C45CC6CC(CC(C6)C4)C5)cc3)nc2c1	8.15	< 0.1	8.70	–
O=C(Nc1ccccn1)c1ccc2[nH]c(-c3ccc(NC(=O)C45CC6CC(CC(C6)C4)C5)cc3)nc2c1	8.10	–	8.52	pIC50 (T-cell [3]): 7.52; pIC50 (T-cell [4]): 7.52; Activity (T-cell [5]): Active; pIC50 [6]: 7.70; pIC50 [7]: 7.00; pIC50 [8]: 7.40; Activity (Mus musculus [9]): Active; pIC50 (T-cell [10]): 7.52
O=C(Nc1ccccn1)c1ccc2[nH]c(-c3ccc(NC(=O)C45CC6CC(C4)C(=O)C(C6)C5)cc3)nc2c1	7.40	0.5	8.00	–
O=C(Nc1ccccn1)c1ccc2[nH]c(-c3ccc(NC(=O)C45C[C@@H]6C[C@H](C4)[C@H](O)[C@@H](C6)C5)cc3)nc2c1	7.82	< 0.1	9.00	–
CC(=O)Nc1ccc(-c2nc3cc(C(=O)NC45CC6CC(CC(C6)C4)C5)ccc3[nH]2)cc1	7.05	< 0.1	7.60	–
O=C(Nc1ccccn1)c1ccc2[nH]c(-c3ccc(NC(=O)C45C[C@@H]6C[C@H](C4)[C@@H](O)[C@@H](C6)C5)cc3)nc2c1	8.10	< 0.1	9.00	–

Now those with a higher pIC50 (B-cell), led by results:

pIC50 (B-cell)	Relative Bioavailability (Mus musculus [1])	SMILES	pIC50 [2]	further results
8.30	0.35	CC(=O)OC12CC3CC(C1)CC(C(=O)Nc1ccc(-c4nc5cc(C(=O)Nc6ccccn6)ccc5[nH]4)cc1)(C3)C2	9.00	–
8.70	< 0.1	O=C(Nc1ccc(-c2nc3cc(C(=O)NC45CC6CC(CC(C6)C4)C5)ccc3[nH]2)cc1)c1ccc(Cl)c(Cl)c1	9.40	–
8.70	< 0.1	O=C(NC12CC3CC(CC(C3)C1)C2)c1ccc2[nH]c(-c3ccc(NC(=O)C45CC6CC(CC(C6)C4)C5)cc3)nc2c1	9.00	–
